Experimental data reported in ChEMBL document CHEMBL3407440, “Monocarbonyl analogs of curcumin inhibit growth of antibiotic sensitive and resistant strains of Mycobacterium tuberculosis” (Eur J Med Chem, 2015).
Activity calls are given as the source filed them. The calls are words filed in the database; no cut-off is given here.

Key:
[1] = system: Mycobacterium marinum; experiment: Antituberculosis activity against Mycobacterium marinum assessed as diameter of zone of inhibition at 100 mM incubated for 7 days by disk diffusion assay; assay type: functional; details: 168 h, read-out: DIZ
In short: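 Mm 1218R grown in 7H9-ADC (0.025% Tween 80) to OD600 0.35, diluted to OD600 0.04, spread on 7H10-OADC agar and air-dried 10 min. A 6 mm disk received 10 µl of 100 mM analog (in DMSO or water). Plates were incubated 7 days at 30 °C in 5% CO2 (legend: 32 °C), three plates per analog. The bacteria-free zone around the disk was measured.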

[2] = system: Mycobacterium marinum; experiment: Antituberculosis activity against Mycobacterium marinum assessed as growth inhibition after 72 hrs by liquid culture assay; assay type: functional, organism-based
In short: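 Mm 1218R grown in 7H9-ADC (0.025% Tween 80) to OD600 0.35, then diluted to OD600 0.04. Cultured 72 h with analog in DMSO at 0.780–100 µM (twofold steps), in duplicate, alongside no-drug and 1% DMSO vehicle controls. Mean ± SEM of three experiments.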

[3] = system: Mycobacterium tuberculosis; experiment: Antituberculosis activity against Mycobacterium tuberculosis Beijing F2 assessed as growth inhibition after 72 hrs by liquid culture assay; assay type: functional, organism-based; details: Beijing F2, 72 h
[4] = system: Mycobacterium tuberculosis; experiment: Antituberculosis activity against Mycobacterium tuberculosis H37Rv assessed as growth inhibition after 72 hrs by liquid culture assay; assay type: functional, organism-based
[5] = Tmax in CD2F1 male mouse at 10 mg/kg, ip; assay type: ADME, organism-based; design: dose 10 mg/kg, route intraperitoneal; details: in vivo
[6] = Tmax in CD2F1 male mouse at 10 mg/kg, po; assay type: ADME, organism-based; design: dose 10 mg/kg, route oral; details: in vivo
[7] = Cmax in CD2F1 male mouse at 10 mg/kg, ip; assay type: ADME, organism-based; design: dose 10 mg/kg, route intraperitoneal; details: in vivo
[8] = Cmax in CD2F1 male mouse at 10 mg/kg, po; assay type: ADME, organism-based; design: dose 10 mg/kg, route oral; details: in vivo
[9] = Half life in CD2F1 male mouse at 10 mg/kg, ip; assay type: ADME, organism-based; design: dose 10 mg/kg, route intraperitoneal; details: in vivo
[10] = Half life in CD2F1 male mouse at 10 mg/kg, po; assay type: ADME, organism-based; design: dose 10 mg/kg, route oral; details: in vivo
[11] = Tmax in Swiss Webster male mouse at 12.5 mg/kg, ip; assay type: ADME, organism-based; design: dose 12.5 mg/kg, route intraperitoneal; details: in vivo
[12] = Cmax in Swiss Webster male mouse at 12.5 mg/kg, ip; assay type: ADME, organism-based; design: dose 12.5 mg/kg, route intraperitoneal; details: in vivo
[13] = Half life in Swiss Webster male mouse at 12.5 mg/kg, ip; assay type: ADME, organism-based; design: dose 12.5 mg/kg, route intraperitoneal; details: in vivo
[14] = system: Mycobacterium marinum; experiment: Potentiation of antituberculosis activity against Mycobacterium marinum assessed as UBS-109-induced growth inhibition at 0.3 uM after 72 hrs by liquid culture assay; assay type: functional, organism-based
In short: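 Mm cultured in 7H9-ADC broth with rifampicin (0.250–4 µg/mL) alone or combined with analog (6.250–100 µM), in duplicate, with no-drug and 1% DMSO controls. OD600 read after 72 h and normalized to vehicle. Combinations compared with each agent alone by nonparametric ANOVA. Mean ± SEM of three experiments.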

[15] = system: Mycobacterium marinum; experiment: Antituberculosis activity against rifampicin-resistant Mycobacterium marinum assessed as growth inhibition after 72 hrs by liquid culture assay; assay type: functional, organism-based
In short: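 Rifampicin-resistant Mm 1218R^rifR cultured in 7H9-ADC broth with DMSO, rifampicin or analog at varied concentrations for 72 h. Growth read as OD600 and normalized to untreated culture; IC50 derived. Mean ± SEM of three experiments.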

[16] = system: Mycobacterium tuberculosis; experiment: Antituberculosis activity against Mycobacterium tuberculosis H37Rv assessed as zone of inhibition at 100 mM incubated for 28 days by disk diffusion assay; assay type: functional, organism-based; details: 672 h
In short: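 Disk diffusion on Mtb H37Rv plates: disk loaded with 100 mM analog, plates incubated 28 days at 37 °C, then zone of inhibition measured.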

[17] = Tmax in CD1 male mouse at 50 mg/kg, po; assay type: ADME, organism-based; design: dose 50 mg/kg, route oral; details: in vivo
[18] = Cmax in CD1 male mouse at 50 mg/kg, po; assay type: ADME, organism-based; design: dose 50 mg/kg, route oral; details: in vivo
[19] = Half life in CD1 male mouse at 50 mg/kg, po; assay type: ADME, organism-based; design: dose 50 mg/kg, route oral; details: in vivo

SMILES: O=C1/C(=C/c2ccccn2)CNC[C@H]1Cc1ccccn1
- zone of inhibition at 100000 µM [1]: 4.6 mm
- IC50 [2]: 50 µM

SMILES: O=C1/C(=C/c2ccccc2F)CNC/C1=C\c1ccccc1F
- zone of inhibition at 100000 µM [1]: 2.6 mm
- IC50 [2]: 25 µM
- IC50 [3]: 50 µM
- IC50 [4]: 20 µM
- Tmax [5]: 3 min
- Tmax [6]: 3 min
- Cmax [7]: 259 ng/mL
- Cmax [8]: 275 ng/mL
- half-life [9]: 3.65 h
- half-life [10]: 2.95 h

SMILES: COC(=O)CCC(=O)N1C/C(=C\c2ccccc2F)C(=O)/C(=C/c2ccccc2F)C1
- zone of inhibition at 100000 µM [1]: 1.8 mm

SMILES: O=C1/C(=C/c2ccccn2)CNC/C1=C\c1ccccn1
- zone of inhibition at 100000 µM [1]: 4.7 mm
- Tmax [11]: 0.25 h
- Cmax [12]: 1070 ng/mL
- half-life [13]: 2.2 h

SMILES: CN1C/C(=C\c2ccccc2F)C(=O)/C(=C/c2ccccc2F)C1
- zone of inhibition at 100000 µM [1]: 1.4 mm

SMILES: O=C1/C(=C/c2ccccn2)CSC/C1=C\c1ccccn1
- zone of inhibition at 100000 µM [1]: 2.7 mm

SMILES: CO[C@H]1/C=C/O[C@@]2(C)Oc3c(C)c(O)c4c(O)c(c(/C=N/N5CCN(C)CC5)c(O)c4c3C2=O)NC(=O)/C(C)=C\C=C\[C@H](C)[C@H](O)[C@@H](C)[C@@H](O)[C@@H](C)[C@H](OC(C)=O)[C@@H]1C
- Activity [14]: inactive

SMILES: O=C1C(Cc2ccccn2)CNCC1Cc1ccccn1 (stereo unspecified)
- zone of inhibition at 100000 µM [1]: 0 mm

SMILES: CN1C/C(=C\c2ccccn2)C(=O)/C(=C/c2ccccn2)C1
- zone of inhibition at 100000 µM [1]: 5.7 mm
- IC50 [2]: 10 µM
- IC50 [15]: 4 µM
- IC50 [16]: 4 µM
- IC50 [3]: 20 µM
- IC50 [4]: 10 µM
- Tmax [17]: 0.5 h
- Cmax [18]: 131 ng/mL
- half-life [19]: 3.7 h

SMILES: COc1cc(/C=C/C(=O)CC(=O)/C=C/c2ccc(O)c(OC)c2)ccc1O [CURCUMIN]
- zone of inhibition at 100000 µM [1]: 1.1 mm
